The values below come from ChEMBL document CHEMBL3244425 (J Med Chem, 1979).

Data set [1] can be described thus: Fraction unbound in 22% albino mouse serum at 10 uM by equilibrium dialysis method in presence of diisopropyl fluorophosphate. It counts as ADME, cell-free. On the technique in general: In equilibrium dialysis only unbound substance equilibrates across the membrane.
The next data set addresses serum albumin (Homo sapiens, UniProt P02768). The data set can be described thus: Binding affinity to human serum albumin at 10 uM after 12 to 20 hrs by scintillation spectrometry. It counts as ADME. The method, boiled down:
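HSA as supplied (lipid under 10 mg/g), 1% (10 mg/mL) in 0.05 M buffer. Equilibrium dialysis against buffer for 12-20 h at room temperature, with 10 μM radiolabeled substrate. Free percentage is taken from the ratio of radioactivities on the two sides, then corrected for partial hydrolysis using TLC of ether extracts.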

Data set [2] can be described thus: Ratio of oxazepam level in brain to blood in albino mouse at 5 mg equivalent of oxazepam/kg after 20 mins. The class given is ADME, tissue-based.
Data set [3] is described as follows: Ratio of oxazepam level in brain to blood in albino mouse at 5 mg equivalent of oxazepam/kg after 1 min. It counts as ADME, tissue-based.
The subject of data set [4] is Mus musculus. The data set can be described thus: Drug excretion in albino mouse assessed as unexcreted drug at 5 mg equivalent of oxazepam/kg after 96 hrs. The settings on record: in vivo. The class given is ADME, organism-based.
The nature of data set [5]: Ratio of oxazepam level in brain to blood in albino mouse at 5 mg equivalent of oxazepam/kg after 40 mins. The class given is ADME, tissue-based.
Data set [6] can be described thus: Ratio of oxazepam level in brain to blood in albino mouse at 5 mg equivalent of oxazepam/kg after 10 mins. It counts as ADME, tissue-based.
A short description of data set [7]: Ratio of oxazepam level in brain to blood in albino mouse at 5 mg equivalent of oxazepam/kg after 3 mins. The class given is ADME, tissue-based. To be noted: 0.05 h.
Data set [8] in a line: Ratio of oxazepam level in brain to blood in albino mouse at 5 mg equivalent of oxazepam/kg after 5 mins. It counts as ADME, tissue-based.
In data set [9] the test system is Mus musculus. The data set can be described thus: Drug excretion in albino mouse assessed as unexcreted drug at 5 mg equivalent of oxazepam/kg after 150 hrs. It counts as ADME, organism-based. To be noted: in vivo.
Data set [10] in a line: Ratio of oxazepam level in brain to blood in albino mouse at 5 mg equivalent of oxazepam/kg after 2 mins. It counts as ADME, tissue-based.
Data set [11] deals with Mus musculus. The data set can be described thus: Drug excretion in albino mouse assessed as unexcreted drug at 10 mg equivalent of oxazepam/kg after 96 hrs. It counts as ADME, organism-based. To be noted: in vivo.
The nature of data set [12]: Ratio of oxazepam level in brain to blood in albino mouse at 10 mg equivalent of oxazepam/kg after 20 mins. The class given is ADME, tissue-based.
The nature of data set [13]: Ratio of oxazepam level in brain to blood in albino mouse at 10 mg equivalent of oxazepam/kg after 5 mins. It counts as ADME, tissue-based.
The nature of data set [14]: Ratio of oxazepam level in brain to blood in albino mouse at 10 mg equivalent of oxazepam/kg after 3 mins. The class given is ADME, tissue-based. The settings on record: 0.05 h.
Data set [15] in a line: Ratio of oxazepam level in brain to blood in albino mouse at 10 mg equivalent of oxazepam/kg after 10 mins. The class given is ADME, tissue-based.
A short description of data set [16]: Ratio of oxazepam level in brain to blood in albino mouse at 10 mg equivalent of oxazepam/kg after 30 mins. It counts as ADME, tissue-based. The settings on record: 0.5 h.
Data set [17] is described as follows: Ratio of oxazepam level in brain to blood in albino mouse at 10 mg equivalent of oxazepam/kg after 40 mins. The class given is ADME, tissue-based.
The nature of data set [18]: Ratio of oxazepam level in brain to blood in albino mouse at 10 mg equivalent of oxazepam/kg after 2 mins. It counts as ADME, tissue-based.
Data set [19] can be described thus: Ratio of oxazepam level in brain to blood in albino mouse at 10 mg equivalent of oxazepam/kg after 6 mins. It counts as ADME, tissue-based. To be noted: 0.1 h.
The subject of data set [20] is Mus musculus. The data set can be described thus: Drug excretion in albino mouse assessed as unexcreted drug at 10 mg equivalent of oxazepam/kg after 150 hrs. The class given is ADME, organism-based. To be noted: in vivo.
The nature of data set [21]: Ratio of oxazepam level in brain to blood in albino mouse at 10 mg equivalent of oxazepam/kg after 12 mins. It counts as ADME, tissue-based. To be noted: 0.2 h.
Data set [22] in a line: Ratio of oxazepam level in brain to blood in albino mouse at 10 mg equivalent of oxazepam/kg after 1 min. It counts as ADME, tissue-based.
The nature of data set [23]: Ratio of oxazepam level in brain to blood in albino mouse at 15 mg equivalent of oxazepam/kg after 6 mins. The class given is ADME, tissue-based. The settings on record: 0.1 h.
Data set [24] can be described thus: Ratio of oxazepam level in brain to blood in albino mouse at 15 mg equivalent of oxazepam/kg after 1 min. It counts as ADME, tissue-based.
A short description of data set [25]: Ratio of oxazepam level in brain to blood in albino mouse at 15 mg equivalent of oxazepam/kg after 40 mins. It counts as ADME, tissue-based.
Data set [26] can be described thus: Ratio of oxazepam level in brain to blood in albino mouse at 15 mg equivalent of oxazepam/kg after 3 mins. The class given is ADME, tissue-based. The settings on record: 0.05 h.
Data set [27] can be described thus: Ratio of oxazepam level in brain to blood in albino mouse at 15 mg equivalent of oxazepam/kg after 12 mins. It counts as ADME, tissue-based. To be noted: 0.2 h.
Data set [28] can be described thus: Ratio of oxazepam level in brain to blood in albino mouse at 15 mg equivalent of oxazepam/kg after 20 mins. The class given is ADME, tissue-based.
Data set [29] deals with Mus musculus. The data set can be described thus: Drug excretion in albino mouse assessed as unexcreted drug at 10 mg equivalent of oxazepam/kg after 100 to 150 hrs. To be noted: in vivo. The class given is ADME, organism-based.

serum albumin, sequence (P02768 whole entry): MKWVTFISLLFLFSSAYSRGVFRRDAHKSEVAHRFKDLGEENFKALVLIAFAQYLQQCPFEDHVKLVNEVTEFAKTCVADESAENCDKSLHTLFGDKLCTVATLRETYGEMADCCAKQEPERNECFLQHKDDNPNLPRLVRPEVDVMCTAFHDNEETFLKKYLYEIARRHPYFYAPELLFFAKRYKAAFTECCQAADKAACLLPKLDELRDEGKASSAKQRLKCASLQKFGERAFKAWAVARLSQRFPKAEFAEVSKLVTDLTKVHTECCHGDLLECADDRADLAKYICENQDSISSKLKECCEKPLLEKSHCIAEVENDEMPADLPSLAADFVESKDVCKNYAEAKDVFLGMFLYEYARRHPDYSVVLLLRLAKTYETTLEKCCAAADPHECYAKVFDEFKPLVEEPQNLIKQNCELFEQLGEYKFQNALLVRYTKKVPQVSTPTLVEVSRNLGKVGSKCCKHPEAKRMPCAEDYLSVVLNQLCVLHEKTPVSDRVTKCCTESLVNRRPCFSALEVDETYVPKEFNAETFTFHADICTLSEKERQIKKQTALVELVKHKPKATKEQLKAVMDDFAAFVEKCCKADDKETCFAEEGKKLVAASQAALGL

As for `CC(=O)OC1N=C(c2ccccc2)c2cc(Cl)ccc2NC1=O` (stereo not given), the fraction unbound at 10 µM in [1] was determined as 0.285; on serum albumin it was 0.246.

`O=C(CCc1ccccc1)OC1N=C(c2ccccc2)c2cc(Cl)ccc2NC1=O` (stereo not given): on serum albumin, the fraction unbound at 10 µM is 0.052.

As to `O=C(CCc1ccccc1)OC1N=C(c2ccccc2)c2cc(Cl)ccc2N[14C]1=O` (stereo not given), the Ratio in [2] was 1.4; in data set [3] it was 0.6; in data set [5], 2.2; in [6], 0.5; in data set [7], 0.4; in data set [8] it was 0.5. Further, the Drug recovery in the data set on Mus musculus [4] was found to be 26%.

Take `CC(C)CC(=O)OC1N=C(c2ccccc2)c2cc(Cl)ccc2NC1=O` (stereo not given): the figures for the fraction unbound at 10 µM (in [1]; on serum albumin) were 0.067 and 0.093, respectively.

Turning to `CC(C)(Cc1ccccc1)C(=O)OC1N=C(c2ccccc2)c2cc(Cl)ccc2NC1=O` (stereo not given), the fraction unbound at 10 µM is 0.113 in data set [1] and 0.022 on serum albumin.

For `CC(Cc1ccccc1)C(=O)OC1N=C(c2ccccc2)c2cc(Cl)ccc2N[14C]1=O` (single isomer, unassigned; (+)), the Drug recovery with Mus musculus [9] turned out to be 34%.

With `CC(Cc1ccccc1)C(=O)OC1N=C(c2ccccc2)c2cc(Cl)ccc2N[14C]1=O` (single isomer, unassigned; (-)), the Ratio in data set [2] is 2; in data set [5], 2.1; in data set [6] it was 1.6; in [7], 0.3; in [8], 1.1.

`CCCC(=O)OC1N=C(c2ccccc2)c2cc(Cl)ccc2NC1=O` (stereo not given): the results for the unbound share (fraction unbound) at 10 µM (in [1]; at serum albumin) were 0.149 and 0.089, respectively.

Take `COC(=O)CCC(=O)OC1N=C(c2ccccc2)c2cc(Cl)ccc2NC1=O` (stereo not given): the fraction unbound at 10 µM in data set [1] is 0.299; at serum albumin it was 0.172.

As to `CC(C)C(=O)OC1N=C(c2ccccc2)c2cc(Cl)ccc2N[14C]1=O` (stereo not given), the Ratio is 1.9 in data set [2]; 0.7 in [10]; 2.3 in data set [5]; 1.8 in [6]; 1.2 in [8].

Turning to `CCC(CC)C(=O)OC1N=C(c2ccccc2)c2cc(Cl)ccc2NC1=O` (stereo not given), the results for the fraction unbound at 10 µM (in data set [1]; at serum albumin) were 0.038 and 0.06, respectively.

Consider `CC(C)C(=O)OC1N=C(c2ccccc2)c2cc(Cl)ccc2NC1=O` (stereo not given), for which the fraction unbound at 10 µM was 0.147 in data set [1] and 0.078 on serum albumin.

Take `CC(Cc1ccccc1)C(=O)OC1N=C(c2ccccc2)c2cc(Cl)ccc2NC1=O` (stereo not given): the results for the fraction unbound at 10 µM (in data set [1]; at serum albumin) were 0.111 and 0.051, respectively.

Take `CC(C)(C)C(=O)OC1N=C(c2ccccc2)c2cc(Cl)ccc2N[14C]1=O` (stereo not given): in the data set with Mus musculus [11], the Drug recovery came to 7%. The Ratio in data set [12] was determined as 2; in [13], 2; in data set [14] it was 1.7; in data set [15] it was 2.2; in [16], 2.5.

For `CCC(CC)C(=O)OC1N=C(c2ccccc2)c2cc(Cl)ccc2N[14C]1=O` (stereo not given), the Ratio in data set [12] came to 1.1; in data set [13], 0.6; in data set [17] it was 1.7; in data set [18] it was 0.7; in data set [15], 1; in data set [16], 1.4.

Take `O=C(CCCc1ccccc1)OC1N=C(c2ccccc2)c2cc(Cl)ccc2N[14C]1=O` (stereo not given): the Ratio in data set [2] is on record as 1; in data set [3] it was 0.5; in data set [5] it was 0.9; in [6], 0.4; in data set [7], 0.5; in [8], 0.3. Besides, the Drug recovery in the data set on Mus musculus [9] was found to be 38%.

Take `CCC(=O)OC1N=C(c2ccccc2)c2cc(Cl)ccc2N[14C]1=O` (stereo not given): the Ratio in [12] is 2.8; in [19] it was 3; in data set [17], 2.8; in [21] it was 2.4; in data set [14], 2; in [22] it was 3.8. The Drug recovery in the data set on Mus musculus [20] is recorded as 19%.

Turning to `CCCC(=O)OC1N=C(c2ccccc2)c2cc(Cl)ccc2N[14C]1=O` (stereo not given), the Ratio in data set [23] worked out at 0.4; in data set [24], 0.2; in data set [25], 2; in data set [26] it was 0.3; in data set [27], 0.8; in [28], 1.4.

For the molecule `O=C(CCCc1ccccc1)OC1N=C(c2ccccc2)c2cc(Cl)ccc2NC1=O` (stereo not given), the unbound share (fraction unbound) at 10 µM stood at 0.102 in data set [1] and 0.034 on serum albumin.

`CC(=O)OC1N=C(c2ccccc2)c2cc(Cl)ccc2N[14C]1=O` (stereo not given): the Ratio is 2 in [13]; 3.4 in data set [14]; 4 in data set [22]; 2.4 in [15]; 4 in [16]. Moreover, the Drug recovery in the data set on Mus musculus [29] is 0%.

By fraction unbound is commonly meant free concentration divided by total concentration.
